Data set [1] in a line: (§1) Clearance in rat perfused kidney at 2 ug/ml after 5 to 105 mins by LC-MS/MS analysis. It counts as ADME, tissue-based. The conditions noted are these: perfused kidney. In outline:
(§2)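 Isolated perfused kidneys from male Sprague-Dawley rats (400 to 450 g) in a recirculating 160 ml perfusate with [3H]inulin (130 kBq) for GFR. Colistin sulfate bolus gave an initial 2 µg/ml (1.27 µM colistin A+B). Urine was collected in 5-min intervals from 5 to 105 min, with perfusate sampled at midpoints. Colistin A and B were measured by LC-MS/MS. CLR and CR were derived; n = 5, mean ± SD.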

Data set [2] in a line: (§3) Fraction unbound in Sprague-Dawley rat plasma. Format: ADME, cell-free. The conditions noted are these: Sprague-Dawley.
Data set [3] in a line: (§4) Fraction unbound in […] at 1 ug/ml by LC-MS/MS analysis. It counts as ADME, cell-free, Plasma. The conditions noted are these: rat. In outline: (§5)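 Unbound fraction was measured in IPK perfusate by ultrafiltration, at colistin sulfate levels approximating initial and end perfusion concentrations. Colistin A and B in ultrafiltrate and unfiltered perfusate were quantified by LC-MS/MS. fu is the ultrafiltrate/perfusate concentration ratio, determined separately for A and B.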

For data set [4], the system named is Kidney. The data set is described as follows: Clearance in rat perfused kidney assessed as clearance ratio at 2 ug/ml after 5 to 105 mins by LC-MS/MS analysis. It counts as ADME, tissue-based. In outline: as §2
Data set [5] can be described thus: Drug absorption in rat tubular urine at 2 ug/ml after 5 to 105 mins by LC-MS/MS analysis. It counts as ADME, tissue-based. In outline:
as §2

The subject of data set [6] is Kidney. The data set is described as follows: Tubular reabsorption in rat perfused kidney at 2 ug/ml after 5 to 105 mins by LC-MS/MS analysis. It counts as ADME, tissue-based. Summed up: as §2
In data set [7] the test system is Kidney. Described as §1. The conditions noted are these: in vivo. Format: ADME, tissue-based. In outline: as §2
Data set [8] deals with Plasma. The description is as §3. Format: ADME, cell-free.
For data set [9], the system named is Plasma. The description is as §4. The conditions noted are these: rat. It counts as ADME, cell-free. In outline: as §5

Positions of bridges follow the written chain, without caps; N, C: chain ends. Non-standard residues stand in square brackets, D forms with d. Residues, ends and D or L forms follow the SMILES beside them. *: point of attachment. Heptanoyl(6-Me) = CC(C)CCCCC(=O)*; Dab = NCC[C@H](N)C(=O)O

As usually defined, the fraction unbound is the share of the substance not bound to proteins or other matrix. Low values mean extensive binding, high ones weak binding. `CC(C)CCCCC(=O)N[C@@H](CCN)C(=O)N[C@H](C(=O)N[C@@H](CCN)C(=O)N[C@H]1CCNC(=O)[C@H]([C@@H](C)O)NC(=O)[C@H](CCN)NC(=O)[C@H](CCN)NC(=O)[C@H](CC(C)C)NC(=O)[C@@H](CC(C)C)NC(=O)[C@H](CCN)NC1=O)[C@@H](C)O` [COLISTIN B] ({Heptanoyl(6-Me)}-[Dab]T[Dab][Dab][Dab][dL]L[Dab][Dab]T; lactam 4-C) had a CL renal at 2 ug/ml in [1] of 0.028 mL/min. Also, in data set [2], the fraction unbound came to 0.52. In addition, the fraction unbound at 1 ug/ml in [3] was found to be 0.6. Further, in the data set with Kidney [4], the Ratio was < 0.1. In addition, the Activity (in [5]; in the data set with Kidney [6]) was > 90% throughout.
In the data set on Kidney [7], COLISTIN came in with a CL of 0.028 mL/min. For the same molecule, the Fu is listed as 0.36 in the data set on Plasma [8] and 0.41 with Plasma [9]. For the same molecule, the Ratio in the data set on Kidney [4] is < 0.1. Further, the Activity (in data set [5]; in the data set on Kidney [6]) was > 90% in each case.
